Legend:
[1] = doxorubicin; cited from earlier work
[2] = tested on: triple negative breast cancer; conditions: cited from earlier work
[3] = Body weight of CT26 tumor-bearing mice; assay type: in vivo, mouse; conditions: doxorubicin 5 mg/kg i.v. days 6, 9, 12, alone or in the combination group
How it was run: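 Eight-week-old male and female Balb/c mice received 1×10⁶ CT26 cells s.c. in the right flank. At 50–100 mm³, tumours were randomised into groups of 10 (half female). Doxorubicin 5 mg/kg i.v. was given on days 6, 9 and 12 post-implant, alone or combined with test peptide 5 mg/kg daily. Saline served as negative control. Body weight was recorded daily throughout treatment.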

[4] = tested on: tumor immunogenic cell death (ICD); conditions: cited from earlier work

In the case of `COc1cccc2c1C(=O)c1c(O)c3c(c(O)c1C2=O)C[C@@](O)(C(=O)CO)C[C@@H]3O[C@H]1C[C@H](N)[C@H](O)[C@H](C)O1` [doxorubicin], the Maximum tolerated dose [1] is given as 5 mg/kg, the “Effect on CD47 expression” value [2] is given as “induced CD47 expression in triple negative breast cancer” and the “Systemic toxicity (weight loss)” value [3] is given as “slight systemic toxicity”. For the same compound, the “Induction of tumor immunogenic cell death” value [4] was “induce tumor immunogenic cell death (ICD)”.

From article PMC11034909 (Advanced therapeutics, 2023)
